ChEMBL document CHEMBL5042517, “Discovery, X-ray Crystallography, and Anti-inflammatory Activity of Bromodomain-containing Protein 4 (BRD4) BD1 Inhibitors Targeting a Distinct New Binding Site” (J Med Chem, 2022)
Values after ≈ are worked out from the molar mass of the structure shown. Active and inactive are the calls of the source. No cut-off for these calls is given here.

Legend:
[1] = molecular target: Bromodomain testis-specific protein (Homo sapiens, UniProt Q58F21); test: Binding affinity BRDT BD1 (unknown origin) incubated for 1 hr by TR-FRET assay
Mus musculus [2] = test: Antiinflammatory activity in C57BL/6 mouse model of poly(I:C)-induced acute airway inflammation assessed as decrease in MCP-1 level in BALF at 10 mg/kg, po administered 1 day prior to poly(I:C) stimulation; type: functional, organism-based
[3] = Half life in rat at 10 mg/kg, iv; type: ADME, organism-based; conditions: in vivo
[4] = test system: Bromodomain-containing protein 4 (Homo sapiens), O60885 [E151A]
Mus musculus [5] = test: Antiinflammatory activity in C57BL/6 mouse model of poly(I:C)-induced acute airway inflammation assessed as decrease in ISG54 gene expression in lung tissue at 10 mg/kg, po administered 1 day prior to poly(I:C) stimulation; type: functional, organism-based
[6] = molecular target: T1, Bromodomain-containing protein 4 (Homo sapiens, UniProt O60885)
[7] = molecular target: Bromodomain-containing protein 2 (Homo sapiens, UniProt P25440); test: Binding affinity BRD2 BD1 (unknown origin) incubated for 1 hr by TR-FRET assay
Sequence of Bromodomain-containing protein 2 (P25440 whole entry): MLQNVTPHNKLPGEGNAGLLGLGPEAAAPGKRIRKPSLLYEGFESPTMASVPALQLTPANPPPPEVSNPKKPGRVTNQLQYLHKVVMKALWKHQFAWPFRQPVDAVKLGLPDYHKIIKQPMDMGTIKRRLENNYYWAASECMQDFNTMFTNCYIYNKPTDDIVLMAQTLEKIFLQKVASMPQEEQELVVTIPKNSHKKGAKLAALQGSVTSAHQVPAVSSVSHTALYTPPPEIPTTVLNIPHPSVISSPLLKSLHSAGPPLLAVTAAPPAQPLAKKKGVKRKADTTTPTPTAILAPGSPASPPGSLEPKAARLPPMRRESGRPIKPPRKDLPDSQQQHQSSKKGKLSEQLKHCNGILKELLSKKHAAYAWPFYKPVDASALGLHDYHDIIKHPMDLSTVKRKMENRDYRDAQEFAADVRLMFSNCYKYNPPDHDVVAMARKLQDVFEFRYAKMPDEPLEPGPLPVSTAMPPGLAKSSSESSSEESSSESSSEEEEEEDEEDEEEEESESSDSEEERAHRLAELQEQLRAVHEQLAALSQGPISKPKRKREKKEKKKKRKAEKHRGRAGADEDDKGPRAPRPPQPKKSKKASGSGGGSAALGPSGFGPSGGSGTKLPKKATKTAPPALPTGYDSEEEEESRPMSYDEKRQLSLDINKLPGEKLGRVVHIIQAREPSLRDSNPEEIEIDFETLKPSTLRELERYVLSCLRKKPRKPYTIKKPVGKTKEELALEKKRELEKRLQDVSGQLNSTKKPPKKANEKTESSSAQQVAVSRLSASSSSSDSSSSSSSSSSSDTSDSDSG
Procedure, shortened: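 Commercial TR-FRET kit with recombinant BRD2 bromodomain. Inhibitor at 0.01 nM–100 μM, 1 h at room temperature. Excitation 340 nm; 670/620 nm emission ratio read with 100 μs delay. IC50 from a four-parameter fit, mean of three runs.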

Mus musculus [8] = test: Antiinflammatory activity in C57BL/6 mouse model of poly(I:C)-induced acute airway inflammation assessed as decrease in KC gene expression in lung tissue at 10 mg/kg, po administered 1 day prior to poly(I:C) stimulation; type: functional, organism-based
[9] = test system: Bromodomain-containing protein 4 (Homo sapiens), O60885 [E151A]; remark: listed apart in the source
[10] = test system: Bromodomain-containing protein 4 (Homo sapiens), O60885 [E151A]; remark: listed apart in the source
[11] = test system: Bromodomain-containing protein 4 (Homo sapiens), O60885 [E151A]; remark: listed apart in the source
[12] = test system: Bromodomain-containing protein 4 (Homo sapiens), O60885 [E151A]; remark: listed apart in the source
[13] = molecular target: T1, Bromodomain-containing protein 4; remark: listed apart in the source
[14] = molecular target: T1, Bromodomain-containing protein 4; remark: listed apart in the source
Mus musculus [15] = test: Antiinflammatory activity in C57BL/6 mouse model of poly(I:C)-induced acute airway inflammation assessed as inhibition of neutrophilic inflammation around small sized airways at 10 mg/kg, po administered 1 day prior to poly(I:C) stimulation by H and E staining based analysis; type: functional; parameters: scale not given: the % may be the effect or the level left
[16] = Aqueous solubility of the compound after 24 hrs by HPLC analysis; type: physicochemical; conditions: buffer
Procedure, shortened: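 Compound suspended in water and shaken 24 h at 25 °C, then centrifuged and filtered. Supernatant analyzed by C18 reverse-phase HPLC with one-point calibration against solutions of known concentration.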

[17] = Volume of distribution at steady state in rat at 20 mg/kg, po; type: ADME, organism-based; conditions: in vivo
[18] = molecular target: T1, Bromodomain-containing protein 4; test: Binding affinity to wild type human BRD4 BD1 (42 to168 residues) expressed in bacterial competent cells assessed as increase in thermal stability by thermal shift assay
[19] = Volume of distribution at steady state in rat at 10 mg/kg, iv; type: ADME, organism-based; conditions: in vivo, read-out: Vdss
CREB-binding protein = CREB-binding protein (Homo sapiens, UniProt Q92793); test: Binding affinity CBP (unknown origin) incubated for 1 hr by TR-FRET assay
Sequence of CREB-binding protein (Q92793 whole entry): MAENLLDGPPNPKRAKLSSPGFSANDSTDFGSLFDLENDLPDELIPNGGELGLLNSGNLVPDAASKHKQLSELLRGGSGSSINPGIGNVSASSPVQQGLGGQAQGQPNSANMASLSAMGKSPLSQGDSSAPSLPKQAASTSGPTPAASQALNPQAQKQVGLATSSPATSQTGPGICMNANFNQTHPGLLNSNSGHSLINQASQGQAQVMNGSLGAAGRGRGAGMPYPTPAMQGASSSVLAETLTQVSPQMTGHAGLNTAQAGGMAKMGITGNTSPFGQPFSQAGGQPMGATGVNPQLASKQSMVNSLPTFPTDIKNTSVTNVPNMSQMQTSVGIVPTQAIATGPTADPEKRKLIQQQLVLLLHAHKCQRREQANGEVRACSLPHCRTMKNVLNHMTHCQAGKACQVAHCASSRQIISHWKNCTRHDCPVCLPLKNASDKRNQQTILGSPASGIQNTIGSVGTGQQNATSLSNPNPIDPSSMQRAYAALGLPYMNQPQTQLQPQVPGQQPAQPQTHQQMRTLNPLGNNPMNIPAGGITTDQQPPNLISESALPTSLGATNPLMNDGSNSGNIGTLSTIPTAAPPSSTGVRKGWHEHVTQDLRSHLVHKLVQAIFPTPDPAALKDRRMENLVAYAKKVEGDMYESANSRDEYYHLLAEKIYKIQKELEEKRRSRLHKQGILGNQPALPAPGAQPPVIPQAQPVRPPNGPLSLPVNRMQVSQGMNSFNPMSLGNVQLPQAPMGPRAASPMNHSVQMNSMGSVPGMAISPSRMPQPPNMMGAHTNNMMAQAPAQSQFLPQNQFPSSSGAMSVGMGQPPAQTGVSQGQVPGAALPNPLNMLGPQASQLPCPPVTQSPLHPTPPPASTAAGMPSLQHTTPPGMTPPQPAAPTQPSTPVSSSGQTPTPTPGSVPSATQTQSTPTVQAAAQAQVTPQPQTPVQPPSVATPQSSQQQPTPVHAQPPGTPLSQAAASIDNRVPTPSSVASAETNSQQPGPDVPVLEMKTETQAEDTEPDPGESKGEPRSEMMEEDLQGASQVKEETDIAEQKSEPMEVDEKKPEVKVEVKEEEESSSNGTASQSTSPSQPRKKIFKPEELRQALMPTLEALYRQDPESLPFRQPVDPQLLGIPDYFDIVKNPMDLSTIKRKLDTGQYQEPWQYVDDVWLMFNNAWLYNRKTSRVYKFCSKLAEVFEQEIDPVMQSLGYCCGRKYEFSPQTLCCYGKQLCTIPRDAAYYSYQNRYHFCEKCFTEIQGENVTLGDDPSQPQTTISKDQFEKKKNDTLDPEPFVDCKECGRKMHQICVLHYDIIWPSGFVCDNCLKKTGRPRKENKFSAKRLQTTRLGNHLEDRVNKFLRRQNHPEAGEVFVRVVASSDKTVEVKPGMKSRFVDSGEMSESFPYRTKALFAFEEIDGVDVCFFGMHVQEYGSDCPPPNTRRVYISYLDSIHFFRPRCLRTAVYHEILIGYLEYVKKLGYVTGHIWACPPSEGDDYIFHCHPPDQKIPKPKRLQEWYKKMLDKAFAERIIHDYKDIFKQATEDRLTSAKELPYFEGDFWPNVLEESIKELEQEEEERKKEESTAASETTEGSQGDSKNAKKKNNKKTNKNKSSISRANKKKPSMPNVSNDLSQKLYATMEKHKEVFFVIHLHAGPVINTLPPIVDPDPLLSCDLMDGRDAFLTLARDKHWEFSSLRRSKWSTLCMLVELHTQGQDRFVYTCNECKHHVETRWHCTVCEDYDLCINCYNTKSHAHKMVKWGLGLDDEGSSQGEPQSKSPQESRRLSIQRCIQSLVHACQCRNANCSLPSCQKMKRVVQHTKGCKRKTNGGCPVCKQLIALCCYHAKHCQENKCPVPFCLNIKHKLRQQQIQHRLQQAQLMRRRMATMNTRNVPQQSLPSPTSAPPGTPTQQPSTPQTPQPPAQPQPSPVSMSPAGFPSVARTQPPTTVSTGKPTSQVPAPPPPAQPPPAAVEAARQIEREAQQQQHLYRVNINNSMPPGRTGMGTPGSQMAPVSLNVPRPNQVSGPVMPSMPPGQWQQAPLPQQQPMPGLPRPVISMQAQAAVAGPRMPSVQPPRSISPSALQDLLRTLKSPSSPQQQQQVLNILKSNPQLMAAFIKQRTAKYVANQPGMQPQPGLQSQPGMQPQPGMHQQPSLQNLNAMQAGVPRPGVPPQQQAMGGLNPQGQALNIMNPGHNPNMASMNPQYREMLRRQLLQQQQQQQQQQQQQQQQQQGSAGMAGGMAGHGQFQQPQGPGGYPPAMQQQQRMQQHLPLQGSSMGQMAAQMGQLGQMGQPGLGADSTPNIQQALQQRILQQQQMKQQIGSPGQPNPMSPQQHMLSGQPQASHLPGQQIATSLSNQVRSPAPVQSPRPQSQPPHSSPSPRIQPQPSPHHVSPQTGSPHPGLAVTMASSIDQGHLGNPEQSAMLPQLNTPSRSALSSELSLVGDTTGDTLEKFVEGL

Mus musculus [20] = test: Antiinflammatory activity in C57BL/6 mouse model of poly(I:C)-induced acute airway inflammation assessed as decrease in neutrophils level in BALF at 10 mg/kg, po administered 1 day prior to poly(I:C) stimulation; type: functional, organism-based
SAEC = test: Antiinflammatory activity in human SAEC assessed as decrease in H3K122Ac accumulation by immunofluorescence analysis; type: functional, cell-based
Procedure, shortened: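 Immortalized human small airway epithelial cells stimulated with poly(I:C) at 10 μg/mL. H3K122Ac detected by immunofluorescence and quantified as fold change in total fluorescence intensity.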

[21] = molecular target: T1, Bromodomain-containing protein 4; remark: listed apart in the source
[22] = AUC (0 to t) in rat at 20 mg/kg, po; type: ADME, organism-based; parameters: dose 20 mg/kg; conditions: in vivo
Mus musculus [23] = test: Antiinflammatory activity in C57BL/6 mouse model of poly(I:C)-induced acute airway inflammation assessed as decrease in RANTES level in BALF at 10 mg/kg, po administered 1 day prior to poly(I:C) stimulation; type: functional, organism-based
[24] = molecular target: T1, Bromodomain-containing protein 4; remark: listed apart in the source
[25] = Antiinflammatory activity in human SAEC assessed as inhibition of Poly(I:C) induced IL-6 expression pretreated for 24 hrs followed by Poly(I:C) addition for 4 hrs by qRT-PCR analysis; type: functional, cell-based
Procedure, shortened: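 Poly(I:C) 10 μg/mL then added for 4 h. CIG5 or IL-6 mRNA measured by qRT-PCR (ΔΔCt, PPIA normalized). IC50 from a four-parameter fit, mean ± SD of three independent runs.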

Mus musculus [26] = test: Antiinflammatory activity in C57BL/6 mouse model of poly(I:C)-induced acute airway inflammation assessed as decrease in KC level in BALF at 10 mg/kg, po administered 1 day prior to poly(I:C) stimulation; type: functional, organism-based
Mus musculus [27] = test: Antiinflammatory activity in C57BL/6 mouse model of poly(I:C)-induced acute airway inflammation assessed as inhibition of neutrophilic inflammation around medium sized airways at 10 mg/kg, po administered 1 day prior to poly(I:C) stimulation by H and E staining based analysis; type: functional; parameters: scale not given: the % may be the effect or the level left
Mus musculus [28] = test: Antiinflammatory activity in C57BL/6 mouse model of poly(I:C)-induced acute airway inflammation assessed as decrease in H3K122Ac accumulation in lung tissue at 10 mg/kg, po administered 1 day prior to poly(I:C) stimulation by immunofluorescence analysis; type: functional, organism-based
Procedure, shortened: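 Same mouse model: 10 mg/kg po one day before, plus a second dose with intranasal poly(I:C) (300 μg). Lungs collected one day later. H3K122Ac detected by immunofluorescence on paraffin lung sections and quantified as fold change in total fluorescence intensity.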

[29] = Cmax in rat at 20 mg/kg, po; type: ADME, organism-based; parameters: route oral, dose 20 mg/kg; conditions: in vivo
[30] = molecular target: T1, Bromodomain-containing protein 4; test: Binding affinity to wild type human BRD4 BD2 (349 to 461 residues) expressed in bacterial competent cells assessed as increase in thermal stability by thermal shift assay
Mus musculus [31] = test: Antiinflammatory activity in C57BL/6 mouse model of poly(I:C)-induced acute airway inflammation assessed as decrease in IL-6 level in BALF at 10 mg/kg, po administered 1 day prior to poly(I:C) stimulation; type: functional, organism-based

With `O=C(Nc1ccc(C(F)(F)F)cc1)Nc1ccc(S(=O)(=O)N2CCC[C@H]2CN2CCOCC2)cc1` the IC50 [1] was 2.42 µM, the Activity (Mus musculus [2]) was “inactive” and the half-life [3] was 2.5 h. The ΔTm [4] was 0.9 °C, the Activity (Mus musculus [5]) was “Active” and the ΔTm [6] was 4.5 °C. The IC50 [7] was 0.835 µM, the Activity (Mus musculus [8]) was “inactive” and the ΔTm [9] was 0.1 °C. The ΔTm [10] was 0.5 °C, the ΔTm [11] was 0.7 °C and the ΔTm [12] was 0.4 °C. For the same compound, the ΔTm [13] was 0.8 °C, the ΔTm [14] was 15.5 °C and the Activity (Mus musculus [15]) was 100%. The solubility [16] was 3500 µg/mL (≈ 6.83 mM), the Vdss [17] was 170 L/kg and the Activity [18] was “Dose-Dependent Effect”. The Vd [19] was 16 L/kg, the IC50 (CREB-binding protein) was over 10 µM and the Activity (Mus musculus [20]) was “Active”. For the same compound, the Activity (SAEC) was “Active”, the ΔTm [21] was 1.1 °C and the AUC(0-t) [22] was 602 ng·h/mL. For the same compound, the Activity (Mus musculus [23]) was “inactive”, the ΔTm [24] was 0.6 °C and the IC50 [25] was 0.37 µM. For the same compound, the Activity (Mus musculus [26]) was “inactive”, the Activity (Mus musculus [27]) was 100% and the Activity (Mus musculus [28]) was “Active”. For the same compound, the Cmax [29] was 86.9 ng/mL, the Activity [30] was “inactive” and the Activity (Mus musculus [31]) was “inactive”.
